Data published in ChEMBL document CHEMBL1157406, “Cytotoxic metabolites from the fungal endophyte Alternaria sp. and their subsequent detection in its host plant Polygonum senegalense” (J Nat Prod, 2008).

Legend:
Focal adhesion kinase 1 = Focal adhesion kinase 1 (Homo sapiens, UniProt Q05397); test: Inhibition of recombinant FAK
Method in brief: (§1)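 Purified recombinant kinase, 50 µL reaction. 1 µM [γ-33P]-ATP with substrate; compound added in 10% DMSO. Tested over several concentrations; IC50 in g/mL.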

[1] = biological target: Proto-oncogene tyrosine-protein kinase Src (Homo sapiens, UniProt P12931); test: Inhibition of recombinant SRC; method in brief: as §1
[2] = biological target: Vascular endothelial growth factor receptor 2 (Homo sapiens, UniProt P35968); test: Inhibition of recombinant VEGFR2; method in brief: as §1
[3] = biological target: T1, Receptor-type tyrosine-protein kinase FLT3 (Homo sapiens, UniProt P36888); test: Inhibition of recombinant FLT3; method in brief: as §1
T1 sequence (P36888 whole entry): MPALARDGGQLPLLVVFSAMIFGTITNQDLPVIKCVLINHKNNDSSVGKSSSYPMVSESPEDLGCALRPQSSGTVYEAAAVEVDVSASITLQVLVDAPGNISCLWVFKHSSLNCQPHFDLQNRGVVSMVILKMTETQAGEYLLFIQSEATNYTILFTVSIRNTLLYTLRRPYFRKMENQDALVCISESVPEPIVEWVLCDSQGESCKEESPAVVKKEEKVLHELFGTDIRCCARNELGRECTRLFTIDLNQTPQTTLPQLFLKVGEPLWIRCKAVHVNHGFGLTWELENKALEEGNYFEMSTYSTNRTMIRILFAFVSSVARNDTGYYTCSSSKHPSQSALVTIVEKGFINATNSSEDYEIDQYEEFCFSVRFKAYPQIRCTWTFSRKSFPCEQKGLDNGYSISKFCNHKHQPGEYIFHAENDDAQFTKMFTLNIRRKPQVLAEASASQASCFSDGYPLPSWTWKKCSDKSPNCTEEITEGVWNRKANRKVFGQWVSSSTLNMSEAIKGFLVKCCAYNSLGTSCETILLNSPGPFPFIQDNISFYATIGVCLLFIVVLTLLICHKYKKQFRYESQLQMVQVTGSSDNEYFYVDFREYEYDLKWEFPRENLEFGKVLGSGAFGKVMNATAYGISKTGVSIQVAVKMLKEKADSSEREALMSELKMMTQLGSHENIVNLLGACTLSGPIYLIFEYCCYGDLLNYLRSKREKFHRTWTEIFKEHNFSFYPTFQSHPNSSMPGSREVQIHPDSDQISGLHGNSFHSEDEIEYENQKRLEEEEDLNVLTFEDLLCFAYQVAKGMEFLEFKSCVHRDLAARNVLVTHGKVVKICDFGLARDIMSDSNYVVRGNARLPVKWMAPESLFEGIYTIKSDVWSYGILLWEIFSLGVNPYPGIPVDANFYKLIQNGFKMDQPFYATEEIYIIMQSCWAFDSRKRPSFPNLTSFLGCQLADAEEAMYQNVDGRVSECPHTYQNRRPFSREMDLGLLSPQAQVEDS

[4] = biological target: Hepatocyte growth factor receptor (Homo sapiens, UniProt P08581); test: Inhibition of recombinant MET
L5178Y = test: Cytotoxicity against mouse L5178Y cells at 10 ug/ml by MTT assay; format: functional
[5] = biological target: RAC-alpha serine/threonine-protein kinase (Homo sapiens, UniProt P31749); test: Inhibition of recombinant AKT1; method in brief: as §1
[6] = biological target: Cyclin-dependent kinase 4/cyclin D1 (Homo sapiens, UniProt P11802); test: Inhibition of recombinant CDK4/CycD1; method in brief: as §1
[7] = biological target: T2, Serine/threonine-protein kinase PLK4 (Homo sapiens, UniProt O00444); test: Inhibition of recombinant SAK
T2 sequence (O00444 whole entry): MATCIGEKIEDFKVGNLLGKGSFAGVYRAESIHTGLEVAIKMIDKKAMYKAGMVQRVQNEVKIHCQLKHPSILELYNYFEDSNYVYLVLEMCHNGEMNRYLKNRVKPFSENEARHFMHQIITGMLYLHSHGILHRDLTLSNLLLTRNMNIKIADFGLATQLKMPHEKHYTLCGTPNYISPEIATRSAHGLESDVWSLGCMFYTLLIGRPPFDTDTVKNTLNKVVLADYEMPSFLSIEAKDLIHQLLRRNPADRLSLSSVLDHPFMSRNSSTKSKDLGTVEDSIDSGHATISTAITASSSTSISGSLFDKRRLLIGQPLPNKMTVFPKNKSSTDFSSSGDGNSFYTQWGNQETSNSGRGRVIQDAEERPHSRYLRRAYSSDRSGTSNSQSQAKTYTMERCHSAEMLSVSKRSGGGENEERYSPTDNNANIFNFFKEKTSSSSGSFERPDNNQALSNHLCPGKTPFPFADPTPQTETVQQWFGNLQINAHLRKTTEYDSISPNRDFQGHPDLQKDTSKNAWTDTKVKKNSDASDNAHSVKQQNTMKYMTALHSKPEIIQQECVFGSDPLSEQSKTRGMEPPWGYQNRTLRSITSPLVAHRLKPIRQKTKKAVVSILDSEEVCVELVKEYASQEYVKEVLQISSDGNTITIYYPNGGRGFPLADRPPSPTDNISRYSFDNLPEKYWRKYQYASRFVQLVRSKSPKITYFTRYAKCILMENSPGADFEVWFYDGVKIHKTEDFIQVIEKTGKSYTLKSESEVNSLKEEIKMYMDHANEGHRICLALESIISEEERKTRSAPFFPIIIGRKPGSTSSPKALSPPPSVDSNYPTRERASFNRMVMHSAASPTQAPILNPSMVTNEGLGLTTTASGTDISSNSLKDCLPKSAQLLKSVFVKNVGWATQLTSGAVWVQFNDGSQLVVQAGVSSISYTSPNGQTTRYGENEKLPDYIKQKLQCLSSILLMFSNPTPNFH

Focal adhesion kinase 1, sequence (Q05397 whole entry): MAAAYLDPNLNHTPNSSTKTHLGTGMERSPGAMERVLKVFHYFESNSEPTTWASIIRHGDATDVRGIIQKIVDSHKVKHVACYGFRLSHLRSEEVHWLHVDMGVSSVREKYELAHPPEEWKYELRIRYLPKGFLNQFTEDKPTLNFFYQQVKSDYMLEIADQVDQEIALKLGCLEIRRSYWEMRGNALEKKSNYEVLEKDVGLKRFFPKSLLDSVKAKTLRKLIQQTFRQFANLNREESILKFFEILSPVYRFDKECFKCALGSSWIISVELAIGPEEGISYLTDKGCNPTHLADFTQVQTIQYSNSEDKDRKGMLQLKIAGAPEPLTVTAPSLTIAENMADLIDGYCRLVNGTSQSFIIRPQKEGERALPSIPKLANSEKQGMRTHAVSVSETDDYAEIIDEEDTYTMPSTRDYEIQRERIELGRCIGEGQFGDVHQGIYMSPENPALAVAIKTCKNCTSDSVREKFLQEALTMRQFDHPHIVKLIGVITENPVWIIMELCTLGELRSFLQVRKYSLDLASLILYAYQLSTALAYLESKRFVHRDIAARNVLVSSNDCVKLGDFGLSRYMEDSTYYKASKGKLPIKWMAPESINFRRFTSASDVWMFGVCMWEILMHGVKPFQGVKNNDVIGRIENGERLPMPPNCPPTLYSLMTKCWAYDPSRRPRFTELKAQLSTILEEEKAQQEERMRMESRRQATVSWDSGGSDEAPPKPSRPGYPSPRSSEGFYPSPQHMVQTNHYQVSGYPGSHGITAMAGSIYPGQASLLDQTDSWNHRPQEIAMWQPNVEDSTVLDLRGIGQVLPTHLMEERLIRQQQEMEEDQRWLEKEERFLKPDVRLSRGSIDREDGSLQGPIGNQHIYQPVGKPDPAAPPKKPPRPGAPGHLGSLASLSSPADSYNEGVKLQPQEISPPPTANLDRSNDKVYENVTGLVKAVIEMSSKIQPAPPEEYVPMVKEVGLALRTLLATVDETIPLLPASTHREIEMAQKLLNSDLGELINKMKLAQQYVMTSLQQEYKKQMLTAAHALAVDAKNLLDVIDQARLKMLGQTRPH
RAC-alpha serine/threonine-protein kinase, sequence (P31749 whole entry): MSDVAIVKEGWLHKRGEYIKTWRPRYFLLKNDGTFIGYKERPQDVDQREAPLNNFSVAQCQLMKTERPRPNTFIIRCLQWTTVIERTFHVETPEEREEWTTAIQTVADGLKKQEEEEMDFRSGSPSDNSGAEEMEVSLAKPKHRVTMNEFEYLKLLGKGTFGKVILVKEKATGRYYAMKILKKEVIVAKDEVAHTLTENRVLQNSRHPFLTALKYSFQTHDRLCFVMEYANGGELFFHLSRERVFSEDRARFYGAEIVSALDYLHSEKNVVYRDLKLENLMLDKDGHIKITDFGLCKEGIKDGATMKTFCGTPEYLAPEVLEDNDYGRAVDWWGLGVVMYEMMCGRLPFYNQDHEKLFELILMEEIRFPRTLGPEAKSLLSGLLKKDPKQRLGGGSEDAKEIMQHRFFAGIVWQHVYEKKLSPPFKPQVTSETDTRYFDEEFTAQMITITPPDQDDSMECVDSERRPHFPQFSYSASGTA
Hepatocyte growth factor receptor, sequence (P08581 whole entry): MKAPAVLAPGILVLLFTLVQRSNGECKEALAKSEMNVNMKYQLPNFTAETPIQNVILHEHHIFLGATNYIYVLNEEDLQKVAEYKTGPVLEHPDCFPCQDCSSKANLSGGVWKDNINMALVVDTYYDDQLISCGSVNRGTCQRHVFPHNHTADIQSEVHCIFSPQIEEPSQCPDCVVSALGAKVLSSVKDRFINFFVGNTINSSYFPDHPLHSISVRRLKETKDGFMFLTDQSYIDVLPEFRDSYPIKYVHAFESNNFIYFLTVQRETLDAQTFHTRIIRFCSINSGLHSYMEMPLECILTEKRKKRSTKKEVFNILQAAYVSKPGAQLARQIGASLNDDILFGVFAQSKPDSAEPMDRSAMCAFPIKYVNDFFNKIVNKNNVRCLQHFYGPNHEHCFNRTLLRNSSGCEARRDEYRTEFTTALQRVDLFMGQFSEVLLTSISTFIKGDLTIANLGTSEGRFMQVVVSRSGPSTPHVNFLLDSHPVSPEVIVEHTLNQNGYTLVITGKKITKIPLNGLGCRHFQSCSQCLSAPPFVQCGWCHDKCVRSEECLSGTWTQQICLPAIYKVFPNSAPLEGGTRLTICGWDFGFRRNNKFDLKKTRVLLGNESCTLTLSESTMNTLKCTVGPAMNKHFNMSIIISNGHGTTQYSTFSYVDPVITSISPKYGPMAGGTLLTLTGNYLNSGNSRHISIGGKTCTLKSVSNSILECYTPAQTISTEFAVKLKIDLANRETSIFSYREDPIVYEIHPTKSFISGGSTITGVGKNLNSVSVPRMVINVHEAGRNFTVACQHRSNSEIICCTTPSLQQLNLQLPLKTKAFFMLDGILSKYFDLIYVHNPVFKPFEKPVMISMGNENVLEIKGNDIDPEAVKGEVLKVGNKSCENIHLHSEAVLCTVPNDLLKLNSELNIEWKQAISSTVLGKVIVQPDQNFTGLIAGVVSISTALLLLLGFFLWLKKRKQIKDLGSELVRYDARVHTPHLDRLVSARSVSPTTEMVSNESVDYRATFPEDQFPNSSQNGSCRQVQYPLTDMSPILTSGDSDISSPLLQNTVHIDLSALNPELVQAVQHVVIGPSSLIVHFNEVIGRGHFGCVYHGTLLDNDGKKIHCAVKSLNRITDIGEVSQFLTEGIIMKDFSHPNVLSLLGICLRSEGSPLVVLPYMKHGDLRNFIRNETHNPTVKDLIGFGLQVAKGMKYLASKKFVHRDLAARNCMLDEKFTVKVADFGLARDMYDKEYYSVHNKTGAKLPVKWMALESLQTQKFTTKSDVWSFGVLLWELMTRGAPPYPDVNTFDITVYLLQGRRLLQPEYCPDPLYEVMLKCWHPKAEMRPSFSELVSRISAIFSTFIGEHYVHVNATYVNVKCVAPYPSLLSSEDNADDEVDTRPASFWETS
Proto-oncogene tyrosine-protein kinase Src, sequence (P12931 2-536 limits assumed): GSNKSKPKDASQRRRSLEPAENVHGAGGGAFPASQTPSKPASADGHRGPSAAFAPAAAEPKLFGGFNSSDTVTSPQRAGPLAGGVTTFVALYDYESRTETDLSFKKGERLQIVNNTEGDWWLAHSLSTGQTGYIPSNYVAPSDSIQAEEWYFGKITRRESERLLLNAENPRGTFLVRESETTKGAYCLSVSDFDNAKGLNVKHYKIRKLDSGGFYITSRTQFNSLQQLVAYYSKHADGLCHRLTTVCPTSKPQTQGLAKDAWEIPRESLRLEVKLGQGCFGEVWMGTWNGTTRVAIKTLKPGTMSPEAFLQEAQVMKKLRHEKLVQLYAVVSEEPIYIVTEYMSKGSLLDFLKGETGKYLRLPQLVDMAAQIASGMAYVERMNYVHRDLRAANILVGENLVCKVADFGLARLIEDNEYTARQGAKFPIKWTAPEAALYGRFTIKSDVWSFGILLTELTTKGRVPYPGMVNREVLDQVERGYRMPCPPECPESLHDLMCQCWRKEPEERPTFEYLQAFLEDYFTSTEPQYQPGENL
Cyclin-dependent kinase 4/cyclin D1, sequence (P11802 whole entry): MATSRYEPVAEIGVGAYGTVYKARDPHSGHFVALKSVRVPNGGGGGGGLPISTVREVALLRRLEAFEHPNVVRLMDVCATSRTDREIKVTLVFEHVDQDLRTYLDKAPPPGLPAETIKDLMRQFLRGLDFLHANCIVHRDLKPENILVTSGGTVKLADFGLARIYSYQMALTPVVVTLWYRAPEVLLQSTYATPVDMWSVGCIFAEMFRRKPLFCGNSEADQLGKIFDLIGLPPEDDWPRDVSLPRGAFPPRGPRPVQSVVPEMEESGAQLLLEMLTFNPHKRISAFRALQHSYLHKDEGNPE
Cyclin-dependent kinase 4/cyclin D1, sequence (P24385 whole entry, further chain): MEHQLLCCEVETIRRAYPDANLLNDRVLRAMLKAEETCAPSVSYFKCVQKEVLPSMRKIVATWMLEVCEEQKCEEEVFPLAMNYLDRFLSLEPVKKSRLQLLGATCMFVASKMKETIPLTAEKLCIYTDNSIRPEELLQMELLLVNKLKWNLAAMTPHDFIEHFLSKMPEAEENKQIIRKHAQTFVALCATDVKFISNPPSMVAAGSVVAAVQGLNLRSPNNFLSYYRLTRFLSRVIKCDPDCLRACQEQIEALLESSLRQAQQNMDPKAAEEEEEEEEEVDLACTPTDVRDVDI

Structure (SMILES)	IC50 (Focal adhesion kinase 1; read-out: IC50 (converted))	IC50 ([1]; read-out: IC50 (converted))	IC50 [2]	IC50 [3]	IC50 ([4]; read-out: IC50 (converted))	Activity (L5178Y)	IC50 [5]	IC50 [6]	IC50 [7]	IC50 ([2]; read-out: IC50 (converted))	IC50 ([3]; read-out: IC50 (converted))	IC50 ([5]; read-out: IC50 (converted))	IC50 ([7]; read-out: IC50 (converted))	IC50 (Focal adhesion kinase 1)	IC50 [1]	IC50 [4]
Cc1cc(O)cc2oc(=O)c3c(O)cc(OS(=O)(=O)O)cc3c12	6.21 µM	16.6 µM	7 ×10⁻⁷ g/ml	3.3 ×10⁻⁷ g/ml	22.5 µM	0.9%	> 1 ×10⁻⁵ g/ml	7.98 µM	3.8 ×10⁻⁷ g/ml	–	–	–	–	–	–	–
COc1cc(O)c2c(=O)oc3cc(O)cc(C)c3c2c1	32.7 µM	4.41 µM	–	–	–	1.8%	–	7.71 µM	–	4.04 µM	3.67 µM	29 µM	9.18 µM	–	–	–
Cc1cc(O)cc2oc(=O)c3c(O)cc(O)cc3c12 [ALTERNARIOL]	9.29 µM	17 µM	9.2 ×10⁻⁷ g/ml	4.3 ×10⁻⁷ g/ml	20.9 µM	3.7%	> 1 ×10⁻⁵ g/ml	9.29 µM	9.6 ×10⁻⁷ g/ml	–	–	–	–	–	–	–
COc1cc(O)c2c(c1)C1(OC2=O)C(C)=CC(=O)C1O (stereo unspecified) [TALAROFLAVONE]	–	–	> 1 ×10⁻⁵ g/ml	> 1 ×10⁻⁵ g/ml	–	92.9%	> 1 ×10⁻⁵ g/ml	–	> 1 ×10⁻⁵ g/ml	–	–	–	–	> 1 ×10⁻⁵ g/ml	> 1 ×10⁻⁵ g/ml	> 1 ×10⁻⁵ g/ml
Cc1cc(O)c(O)cc1-c1cc(O)cc(O)c1C(=O)O	–	17 µM	–	–	9.05 µM	0.8%	> 1 ×10⁻⁵ g/ml	15.9 µM	–	13.8 µM	6.52 µM	–	6.15 µM	> 1 ×10⁻⁵ g/ml	–	–
COc1cc(O)c(C(=O)O)c(C2=C(C)C[C@@H](O)C2=O)c1 [ALTERNARIENONIC ACID]	–	16.5 µM	–	–	33.8 µM	101.2%	> 1 ×10⁻⁵ g/ml	–	–	18.3 µM	23.7 µM	–	8.98 µM	> 1 ×10⁻⁵ g/ml	–	–
COc1cc(O)c2c(=O)oc3c(O)c(O)cc(C)c3c2c1	17 µM	4.86 µM	6.4 ×10⁻⁷ g/ml	5.3 ×10⁻⁷ g/ml	5.9 µM	47.1%	–	5.9 µM	8.3 ×10⁻⁷ g/ml	–	–	18.4 µM	–	–	–	–
O=C1C[C@H](O)[C@@H]2c3c(ccc(O)c31)-c1ccc(O)c3c1[C@@]2(O)CCC3=O [ALTERTOXIN I]	20.7 µM	5.96 µM	–	6.6 ×10⁻⁷ g/ml	19.9 µM	77.3%	> 1 ×10⁻⁵ g/ml	18.2 µM	–	3.97 µM	–	–	4.82 µM	–	–	–
COc1cc(O)c2c(c1)-c1cc(O)c(O)cc1COC2=O [ALTERLACTONE]	–	–	> 1 ×10⁻⁵ g/ml	> 1 ×10⁻⁵ g/ml	–	11.8%	> 1 ×10⁻⁵ g/ml	–	> 1 ×10⁻⁵ g/ml	–	–	–	–	> 1 ×10⁻⁵ g/ml	> 1 ×10⁻⁵ g/ml	> 1 ×10⁻⁵ g/ml
COc1cc(O)c(C(=O)O)c(-c2cc(O)c(O)cc2C)c1 [ALTENUSIN]	–	28.6 µM	–	–	14.8 µM	1.2%	> 1 ×10⁻⁵ g/ml	15.5 µM	–	17.2 µM	5.51 µM	–	11 µM	> 1 ×10⁻⁵ g/ml	–	–
